This passage reports IC50 results from ChEMBL document CHEMBL1155849, “Cadinane sesquiterpenes from the leaves of Eupatorium adenophorum” (J Nat Prod, 2008).

Holding throughout (format): functional, cell-based
One assay has as its system HCT-8. Put plainly: Cytotoxicity against human HCT8 cells by MTT assay. In short, it runs like this: (§1)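 Cell proliferation was read out by MTT. The lines were HCT-8 (colon), Bel-7402 (hepatoma) and A2780 (ovarian), all of human origin. Values are reported as IC50.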
For orientation: Formazan colour is commonly taken as a measure of viable cells.

Another assay has as its system Bel-7402. Put plainly: Cytotoxicity against human Bel7402 cells by MTT assay. The procedure, abridged:
as §1

For a further assay, the system named is A2780. Put plainly: Cytotoxicity against human A2780 cells by MTT assay. In short, it runs like this:
as §1

As a reminder, the IC50 is the concentration that gives 50% inhibition. Read a low IC50 as greater potency. As to `CC1=C[C@@H]2C3=C(C)COO[C@@]3(O)C[C@@H](C)[C@@H]2CC1=O`, the IC50 in the assay on HCT-8, with Bel-7402 and in the assay with A2780 was greater than 5 µM each time.
With `CC1=C[C@H]2[C@@H](CC1)[C@H](C)C[C@H](O)[C@@]2(O)C(C)C`, the IC50 with HCT-8 was 2 µM; with Bel-7402, 1.7 µM; in the assay on A2780, 1.7 µM.
On to `CC1=C[C@@H]2C3=C(C)C(=O)O[C@H]3C[C@@H](C)[C@@H]2CC1=O`, for which the IC50 in the assay on HCT-8, in the assay on Bel-7402 and with A2780 was greater than 5 µM in each case.
Consider `CC1=C[C@@H]2C3=C(C)C(=O)O[C@]3([C@@]34C[C@@H](C)[C@@H]5CC(=O)C(C)=C[C@@H]5C3=C(C)C(=O)O4)C[C@@H](C)[C@@H]2CC1=O`, for which the IC50 with HCT-8, with Bel-7402 and in the assay with A2780 was greater than 5 µM in each case.
